In brackets after ≈: the same amount, converted by molar mass.
How the values were obtained:
Pseudomonas aeruginosa [1] = assay: Antimicrobial activity against Pseudomonas aeruginosa 584/5 isolate by double-microdilution method; assay type: functional
Escherichia coli [2] = assay: Antimicrobial activity against Escherichia coli ATCC 25922 by double-microdilution method; assay type: functional
[3] = Toxicity in iv dosed ICR mouse assessed as effect on mortality after 4 days; assay type: organism-based; settings: in vivo
[4] = test system: Staphylococcus epidermidis; assay: Antimicrobial activity against Staphylococcus epidermidis ATCC 12228 by double-microdilution method; assay type: functional
In short: (§1)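 Double-microdilution method following NCCLS, starting at 384 µg/mL of compound with doubling dilutions. Run in triplicate (a table footnote says duplicates), with analogous results in three separate experiments.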

Escherichia coli [5] = assay: Antimicrobial activity against Escherichia coli XL1 expressing APH(3')-1a by double-microdilution method; assay type: functional
Pseudomonas aeruginosa [6] = assay: Antimicrobial activity against Pseudomonas aeruginosa 590 isolate by double-microdilution method; assay type: functional; in short: as §1
Pseudomonas aeruginosa [7] = assay: Antimicrobial activity against Pseudomonas aeruginosa ATCC 27853 by double-microdilution method; assay type: functional
Bacillus subtilis = assay: Antimicrobial activity against Bacillus subtilis by double-microdilution method; assay type: functional; in short: as §1
Escherichia coli [8] = assay: Antimicrobial activity against Escherichia coli R477-100 by double-microdilution method; assay type: functional
Escherichia coli [9] = assay: Inhibition of translation in Escherichia coli S30 extract by coupled transcription/translation assay; assay type: functional
In short: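 E. coli S30 extract for circular DNA with pBES-Tluc plasmid, coupled transcription/translation. 25 µL reactions with varied aminoglycoside concentrations, 60 min at 37 °C, then 5 min on ice. Diluted into Tris-phosphate 25 mM pH 7.8 buffer with DTT, CDTA, glycerol, Triton X-100 and BSA. Luciferase luminescence read at once; IC50 fitted from concentration-response curves of at least two independent experiments.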

Pseudomonas aeruginosa [10] = assay: Activity of Pseudomonas aeruginosa APH(3')-2b assessed as rate of NADH absorbance decrease by pyruvate kinase/lactate dehydrogenase coupled assay
In short: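 Recombinant APH(3')-IIb purified on a neomycin B affinity column. Substrate neamine 1–100 μM, inhibitor 0–1000 μM. Preincubation 5 min at 37 °C, then started with enzyme. NADH loss read at 340 nm; Ki by nonlinear regression.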

[11] = Inhibition of Pseudomonas aeruginosa APH(3')-2b assessed as rate of NADH absorbance decrease by pyruvate kinase/lactate dehydrogenase coupled assay
In short: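 Purified recombinant APH(3')-IIb, affinity-purified on a neomycin B column. ATP consumption followed by pyruvate kinase/lactate dehydrogenase coupling as NADH decrease at 340 nm. Buffer: 50 mM Tris-HCl pH 7.5, 40 mM KCl, 10 mM MgCl2, 1 mM ATP, 2.5 mM PEP. Neamine substrate 1–100 µM, inhibitor 0–1000 µM. 5 min preincubation at 37 °C, started with enzyme. Ki by nonlinear regression.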

| SMILES | MIC (Pseudomonas aeruginosa [1]) | MIC (Escherichia coli [2]) | LD50 at 96 h [3] | MIC [4] | MIC (Escherichia coli [5]) | MIC (Pseudomonas aeruginosa [6]) | MIC (Pseudomonas aeruginosa [7]) | MIC (Bacillus subtilis) | MIC (Escherichia coli [8]) | IC50 (Escherichia coli [9]) | Km (Pseudomonas aeruginosa [10]) | kcat (Pseudomonas aeruginosa [10]) | Ki [11] |
| --- | --- | --- | --- | --- | --- | --- | --- | --- | --- | --- | --- | --- | --- |
| CN[C@@H]1[C@@H](O)[C@@H](O[C@@H]2[C@@H](O)[C@H](O[C@H]3O[C@H](CN)[C@H]4OCO[C@@H]4[C@H]3N)[C@@H](N)C[C@H]2N)OC[C@]1(C)O | 24 µg/mL (≈ 48.6 µM) | 48 µg/mL (≈ 97.3 µM) | 226 mg/kg | 24 µg/mL (≈ 48.6 µM) | 12 µg/mL (≈ 24.3 µM) | 48 µg/mL (≈ 97.3 µM) | 24 µg/mL (≈ 48.6 µM) | 12 µg/mL (≈ 24.3 µM) | 48 µg/mL (≈ 97.3 µM) | 0.038 µM | – | – | – |
| NC[C@H]1O[C@H](O[C@H]2[C@H](O)[C@@H](O)[C@H](N)C[C@@H]2N)[C@H](N)[C@@H](O)[C@@H]1O [NEAMINE] | – | – | 161 mg/kg | – | – | – | – | – | 96 µg/mL (≈ 298 µM) | – | 10.3 µM | 1.7 s⁻¹ | – |
| NC[C@H]1O[C@H](O[C@H]2[C@H](O)[C@@H](O)[C@H](N)C[C@@H]2N)[C@H](N)[C@H]2OCO[C@@H]21 | – | – | 303 mg/kg | – | – | – | – | – | > 384 µg/mL | – | – | – | 642 µM |
| NC[C@@H]1CC[C@@H](N)[C@@H](O[C@H]2[C@H](O)[C@@H](O)[C@H](N)C[C@@H]2N)O1 [GENTAMINE C1A] | – | – | 103 mg/kg | – | – | – | – | – | 192 µg/mL (≈ 661 µM) | – | – | – | 650 µM |
| CNC1C(O)C(OC2C(N)CC(N)C(OC3OC(CN)CCC3N)C2O)OCC1(C)O (stereo not drawn) [GENTAMICIN C1A] | – | – | – | 6 µg/mL (≈ 13.3 µM) | – | 384 µg/mL (≈ 854 µM) | – | 6 µg/mL (≈ 13.3 µM) | – | – | – | – | – |
